Measured values as given in ChEMBL document CHEMBL1133591, “Potent derivatives of glucagon-like peptide-1 with pharmacokinetic properties suitable for once daily administration” (J Med Chem, 2000).
Numbered stars: 1 amine (or outer) side, 2 acyl side, 3 side chain; on linkers, the order of the positions; unused ones are H or OH. Square brackets hold non-standard residues; d marks the D form. Side chains are listed from the residue outwards. Peptide text beside a SMILES is read from it. * marks the point of attachment. ξ: configuration not given here. ξγGlu = O=C(O)C(CCC(=O)[*:2])N[*:1]; Palmitoyl = CCCCCCCCCCCCCCCC(=O)*; X1 = CCCCCCCCCC(CCCCC(=O)*)C(=O)O; ξK = NCCCCC(N)C(=O)O

Tests used:
[1] = biological target: Glucagon-like peptide 1 receptor (Homo sapiens, UniProt P43220); assay: Potency measured using recombinant human GLP-1 receptor expressed in Baby Hamster Kidney (BHK)cells; type: cell-based
[2] = Plasma half life was determined in pigs; type: ADME, organism-based, Sus scrofa; conditions: pig
In short: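 Landrace × Duroc × Yorkshire pigs, 25–50 kg, two per compound; single sc dose, 0.5 nmol/kg for analogues, 15 nmol/kg for GLP-1. Jugular catheter blood at 0–72 h, extra early samples for GLP-1; EDTA/aprotinin/bacitracin-stabilized plasma. Unextracted plasma assayed by N-terminal-specific GLP-1 radioimmunoassay against spiked pig-plasma calibrators; half-life calculated per pig, reported as mean ± SD.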

Chain of Glucagon-like peptide 1 receptor (P43220 whole entry): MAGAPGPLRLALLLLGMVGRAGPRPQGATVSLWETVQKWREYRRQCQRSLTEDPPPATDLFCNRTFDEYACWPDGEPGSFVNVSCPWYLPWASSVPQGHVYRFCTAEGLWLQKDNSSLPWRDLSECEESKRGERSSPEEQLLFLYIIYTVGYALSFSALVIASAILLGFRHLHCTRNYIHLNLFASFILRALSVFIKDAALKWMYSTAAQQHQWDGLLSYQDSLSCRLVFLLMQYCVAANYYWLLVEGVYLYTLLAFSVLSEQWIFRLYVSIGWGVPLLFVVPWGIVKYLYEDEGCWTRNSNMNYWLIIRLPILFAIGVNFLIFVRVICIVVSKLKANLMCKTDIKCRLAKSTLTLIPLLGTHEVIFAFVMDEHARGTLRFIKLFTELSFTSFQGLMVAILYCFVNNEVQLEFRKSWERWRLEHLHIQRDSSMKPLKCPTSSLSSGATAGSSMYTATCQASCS

| SMILES | EC50 [1] | half-life [2] |
| --- | --- | --- |
| CCCCCCCCCCCCCCCC(=O)NC(CCC(=O)NCCCC[C@H](NC(=O)CNC(=O)[C@H](CCC(=O)O)NC(=O)[C@H](CC(C)C)NC(=O)[C@H](Cc1ccc(O)cc1)NC(=O)[C@H](CO)NC(=O)[C@H](CO)NC(=O)[C@@H](NC(=O)[C@H](CC(=O)O)NC(=O)[C@H](CO)NC(=O)[C@@H](NC(=O)[C@H](Cc1ccccc1)NC(=O)[C@@H](NC(=O)CNC(=O)[C@H](CCC(=O)O)NC(=O)[C@H](C)NC(=O)[C@@H](N)Cc1c[nH]cn1)[C@@H](C)O)[C@@H](C)O)C(C)C)C(=O)N[C@@H](C)C(=O)N[C@@H](C)C(=O)N[C@@H](CCCN=C(N)N)C(=O)N[C@@H](CCC(=O)O)C(=O)N[C@@H](Cc1ccccc1)C(=O)N[C@H](C(=O)N[C@@H](C)C(=O)N[C@@H](Cc1c[nH]c2ccccc12)C(=O)N[C@@H](CC(C)C)C(=O)N[C@H](C(=O)N[C@@H](CCCN=C(N)N)C(=O)NCC(=O)N[C@@H](CCCN=C(N)N)C(=O)NCC(=O)O)C(C)C)[C@@H](C)CC)C(=O)O (stereo partly drawn) (H-HAEGTFTSDVSSYLEGK([ξγGlu-Palmitoyl])AAREFIAWLVRGRG-OH) | 0.0301 nM | 20 h |
| CCCCCCCCCC(CCCCC(=O)NCCCC[C@H](NC(=O)CNC(=O)[C@H](CCCN=C(N)N)NC(=O)[C@@H](NC(=O)[C@H](CC(C)C)NC(=O)[C@H](Cc1c[nH]c2ccccc12)NC(=O)[C@H](C)NC(=O)[C@@H](NC(=O)[C@H](Cc1ccccc1)NC(=O)[C@H](CCC(=O)O)NC(=O)[C@H](CCCN=C(N)N)NC(=O)[C@H](C)NC(=O)[C@H](C)NC(=O)[C@H](CCC(N)=O)NC(=O)CNC(=O)[C@H](CCC(=O)O)NC(=O)[C@H](CC(C)C)NC(=O)[C@H](Cc1ccc(O)cc1)NC(=O)[C@H](CO)NC(=O)[C@H](CO)NC(=O)[C@@H](NC(=O)[C@H](CC(=O)O)NC(=O)[C@H](CO)NC(=O)[C@@H](NC(=O)[C@H](Cc1ccccc1)NC(=O)[C@@H](NC(=O)CNC(=O)[C@H](CCC(=O)O)NC(=O)[C@H](C)NC(=O)[C@@H](N)Cc1c[nH]cn1)[C@@H](C)O)[C@@H](C)O)C(C)C)[C@@H](C)CC)C(C)C)C(=O)NCC(=O)O)C(=O)O (stereo partly drawn) (H-HAEGTFTSDVSSYLEGQAAREFIAWLVRGK(X1)G-OH) | 0.00789 nM | 13 h |
| CCCCCCCCCCCCCCCC(=O)NC(CCC(=O)NCCCC[C@H](NC(=O)CNC(=O)[C@H](CCCN=C(N)N)NC(=O)[C@@H](NC(=O)[C@H](CC(C)C)NC(=O)[C@H](Cc1c[nH]c2ccccc12)NC(=O)[C@H](C)NC(=O)[C@@H](NC(=O)[C@H](Cc1ccccc1)NC(=O)[C@H](CCC(=O)O)NC(=O)[C@H](CCCN=C(N)N)NC(=O)[C@H](C)NC(=O)[C@H](C)NC(=O)[C@H](CCC(N)=O)NC(=O)CNC(=O)[C@H](CCC(=O)O)NC(=O)[C@H](CC(C)C)NC(=O)[C@H](Cc1ccc(O)cc1)NC(=O)[C@H](CO)NC(=O)[C@H](CO)NC(=O)[C@@H](NC(=O)[C@H](CC(=O)O)NC(=O)[C@H](CO)NC(=O)[C@@H](NC(=O)[C@H](Cc1ccccc1)NC(=O)[C@@H](NC(=O)CNC(=O)[C@H](CCC(=O)O)NC(=O)[C@H](C)NC(=O)[C@@H](N)Cc1c[nH]cn1)[C@@H](C)O)[C@@H](C)O)C(C)C)[C@@H](C)CC)C(C)C)C(=O)NCC(=O)O)C(=O)O (stereo partly drawn) (H-HAEGTFTSDVSSYLEGQAAREFIAWLVRGK([ξγGlu-Palmitoyl])G-OH) | 0.0364 nM | 12 h |
| CCCCCCCCCCCCCCCC(=O)NC(CCC(=O)NCCCCC(NC(=O)[C@H](CCC(=O)O)NC(=O)[C@H](CCCN=C(N)N)NC(=O)CNC(=O)[C@H](CCCN=C(N)N)NC(=O)[C@@H](NC(=O)[C@H](CC(C)C)NC(=O)[C@H](Cc1c[nH]c2ccccc12)NC(=O)[C@H](C)NC(=O)[C@@H](NC(=O)[C@H](Cc1ccccc1)NC(=O)[C@H](CCC(=O)O)NC(=O)[C@H](CCCN=C(N)N)NC(=O)[C@H](C)NC(=O)[C@H](C)NC(=O)[C@H](CCC(N)=O)NC(=O)CNC(=O)[C@H](CCC(=O)O)NC(=O)[C@H](CC(C)C)NC(=O)[C@H](Cc1ccc(O)cc1)NC(=O)[C@H](CO)NC(=O)[C@H](CO)NC(=O)[C@@H](NC(=O)[C@H](CC(=O)O)NC(=O)[C@H](CO)NC(=O)[C@@H](NC(=O)[C@H](Cc1ccccc1)NC(=O)[C@@H](NC(=O)CNC(=O)[C@H](CCC(=O)O)NC(=O)CNC(=O)[C@@H](N)Cc1c[nH]cn1)[C@@H](C)O)[C@@H](C)O)C(C)C)[C@@H](C)CC)C(C)C)C(=O)O)C(=O)O (stereo partly drawn) (H-HGEGTFTSDVSSYLEGQAAREFIAWLVRGRE[ξK]([ξγGlu-Palmitoyl])-OH) | 0.135 nM | 11 h |
